Screening data from PubChem BioAssay.
Autophagy HCS = autophagy modulators in MEF cells, primary screen, imaging, high-content, MEF GFP-LC3; MEF GFP-LC3 puncta imaging; test concentration mostly 10 µM; calls only at 10 µM (by protocol); hit rate 0.98% among 190,000; AID 463193, 2010;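 active = percentage of spot-positive cells more than 3 SD above its plate mean, without a fluorescence outlier flag or 80% toxicity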;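 note: spot-positive cell cutoff set from DMSO-treated cells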
TNF death inh = inhibitors of TNF-alpha triggered necroptosis, primary screen, cell-based, Jurkat FADD-/-, single concentration; Jurkat FADD-/- TNF necroptosis rescue, ATP luminescence, 24 h; 0 = TNF only, 100 = no-TNF cells; activation (protection from cell death), % at 10 µM; hit rate 0.068% among 220,000; AID 463075, 2010;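 active = activation, meaning protection from cell death, of at least 50% relative to plate controls; inactive = activation below 50%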;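 note: necroptosis triggered by 40 ng/mL TNF-alpha added together with compound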
Dynein cargo inh = inhibitors of GR-EGFP nuclear translocation, primary screen, dynein cargo transport inhibitor project, imaging, high-content, 3617.4 mouse cells; hit rate 0.47% among 220,000; test concentration mostly 20 µM; stimulated with dexamethasone, 1 µM; hits give low values; AID 1381, 2008; z-score, hits read low;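 active = plate z-score of nuclear minus cytoplasmic receptor signal below a set negative limit, without overly bright fluorescence or cell loss, cut at about -3.5 in these data, passing the limit was not always enough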;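 note: z-score of nuclear minus cytoplasmic ring GR-EGFP intensity difference per well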
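Also added – dexamethasone, 1.0 µM final · Buffer or medium – tet-free, stripped-serum medium · Schedule – induction 48 h, compound 1 h, agonist 30 min · Detection – formaldehyde fixation, Hoechst nuclear stain, 10x automated fluorescence imaging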
Hck Nef HTS = inhibitors of Nef-activated human Hck kinase, primary screen, biochemical, Z-Lyte FRET, 384-well, Hck-YEEI; Tyrosine-protein kinase HCK (Homo sapiens), P08631; Recombinant Hck-YEEI plus Nef, Z-Lyte FRET kinase assay; inhibition, % at 20 µM; hit rate 0.68% among 220,000; AID 463187, 2010;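 active = Hck-Nef kinase inhibition above about 50%, limit read from the data; inactive = inhibition below that limit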;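 note: 0% = DMSO with Hck plus Nef and 100% = Hck alone without Nef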
Mdm2 ligase inh = MDM2-luciferase reporter signal enhancers, primary screen, MDM2 E3 ligase inhibitor project, cell-based, luminescence, 1536-well; cell-based MDM2 ubiquitination luciferase reporter, 2 h; 0 = plate control, 100 = twice control, blank-subtracted; E3 ubiquitin-protein ligase Mdm2 (Homo sapiens), Q00987; hit rate 0.11% among 210,000; signal enhancement, % at 5 µM;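 active = signal enhancement of 30% or more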;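 note: luminescence tracks abundance of the self-degrading MDM2-luciferase fusion protein; higher signal means inhibition of MDM2 E3 ligase activity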
Target sequence (Q00987 whole entry, looked up, the tested form may be a part): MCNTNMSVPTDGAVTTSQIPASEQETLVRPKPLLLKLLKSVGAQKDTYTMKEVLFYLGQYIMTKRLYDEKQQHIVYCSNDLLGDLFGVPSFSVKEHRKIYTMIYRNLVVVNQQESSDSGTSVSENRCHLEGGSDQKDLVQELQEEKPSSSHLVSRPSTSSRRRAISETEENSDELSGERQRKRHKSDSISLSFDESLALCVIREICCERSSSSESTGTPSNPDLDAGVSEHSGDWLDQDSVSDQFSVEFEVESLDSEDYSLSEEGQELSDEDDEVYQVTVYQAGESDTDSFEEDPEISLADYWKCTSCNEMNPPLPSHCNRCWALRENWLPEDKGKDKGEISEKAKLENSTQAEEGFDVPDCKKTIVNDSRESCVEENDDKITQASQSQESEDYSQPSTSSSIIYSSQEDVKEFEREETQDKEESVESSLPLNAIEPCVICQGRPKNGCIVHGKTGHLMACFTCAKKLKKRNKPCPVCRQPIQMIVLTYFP
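Buffer or medium: Cells held in DMEM | Assay system: Stable mammalian line carrying autodegrading MDM2–luciferase fusion reporter | Quantity: 2000 cells/well | Times: 4 h settle plus 2 h compound, 37 °C | Doses: One concentration, 5 µM, with 0.2% DMSO | Technique: Luminescence with SteadyLite reagent, 15 min at room temperature | Benchmarks: Plate controls and plate blanks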
L929 necroptosis = inhibitors of zVAD-triggered necroptosis, primary screen, L929 cells. L929 zVAD necroptosis rescue, ATP luminescence, 24 h; with zVAD 60 µM. viability rescue, % at 10 µM. hit rate 0.38% among 220,000. AID 1377, 2008;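 active = activation, scaled between plate controls, above about 75%, limit read from the data; inactive = activation under that limit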;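 note: 0% = zVAD with DMSO and 100% = DMSO alone without zVAD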
Hck-Nef confirm = retest of Hck:Nef kinase inhibitor hits, confirmation, biochemical, Z-Lyte FRET, 384-well, p-Tyr peptide counterscreen; shares compounds with Hck Nef HTS; Recombinant Hck-YEEI:Nef, Z-Lyte FRET kinase assay; calls only at 10 µM; hit rate 28% among 1,300;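 active = average inhibition of at least 50%, with Z-scores no higher than 3 in both the phospho-tyrosine peptide and fluorescence counterscreens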
Active calls of the source: *. This is a sample that favours compounds with a hit; in the whole collection about 2.4% have one here.

How did N#Cc1ccc(-c2cccnc2)nc1SCC(=O)Nc1sc2c(c1C#N)CCC2 do in these assays?
Autophagy HCS: inactive; TNF death inh: 1; Dynein cargo inh: 0.18; Hck Nef HTS: 5; Mdm2 ligase inh: 17; L929 necroptosis: 2

What do the screens show for `O=c1c2c(nc3n1CCS3)c1cc(F)ccc1n2Cc1cc(=O)n2cc(Cl)ccc2n1`?
TNF death inh: -3; Dynein cargo inh: 1.8; Hck Nef HTS: 7; L929 necroptosis: 0

Results for COCCNC(=O)c1c(N)n(-c2cccc(C)c2)c2nc3ccccc3nc12 ?
Autophagy HCS: inactive; TNF death inh: -6; Dynein cargo inh: -0.24; Hck Nef HTS: 60*; Mdm2 ligase inh: -9; L929 necroptosis: 18

Results for CCOC(=O)c1c(NC(=O)COc2cccc3c2CCN(C)C3=O)sc2c1CCC2 ?
Autophagy HCS: inactive; TNF death inh: 0; Dynein cargo inh: -0.0056; Hck Nef HTS: 9; Mdm2 ligase inh: -2; L929 necroptosis: 1

What do the screens show for `O=C(c1cccc(C(=O)N2CCN(c3ccccc3)CC2)c1)N1CCN(c2ccccc2)CC1`?
Autophagy HCS: inactive; TNF death inh: -1; Dynein cargo inh: -0.66; Hck Nef HTS: 0; Mdm2 ligase inh: -11; L929 necroptosis: 0

How did COC(=O)c1ccc(NCCC(=O)O)cc1 do in these assays?
Autophagy HCS: inactive; TNF death inh: 2; Dynein cargo inh: -0.023; Hck Nef HTS: 3; Mdm2 ligase inh: 9; L929 necroptosis: 1

Results for Cc1ccc2sc(NC(=O)CN3C(=O)c4ccccc4C3=O)nc2c1C ?
Autophagy HCS: inactive; TNF death inh: 1; Dynein cargo inh: 0.22; Hck Nef HTS: -3

Results for S=C(NCc1ccco1)Nc1ccccc1Cl ?
TNF death inh: -13; Dynein cargo inh: 0.7; Hck Nef HTS: 94*; Mdm2 ligase inh: -5; L929 necroptosis: -1; Hck-Nef confirm: inactive

How did O=C(CSc1nnc(-c2ccco2)c(-c2ccco2)n1)c1ccccc1 do in these assays?
Autophagy HCS: inactive; TNF death inh: -1; Dynein cargo inh: -0.11; Hck Nef HTS: 69*; Mdm2 ligase inh: -23; L929 necroptosis: 0; Hck-Nef confirm: inactive

How did COc1ccccc1CNC(=O)c1c(N)n(CCCN2CCOCC2)c2nc3ccccc3nc12 do in these assays?
Autophagy HCS: inactive; TNF death inh: -15; Dynein cargo inh: -0.097; Hck Nef HTS: 52*; Mdm2 ligase inh: -3; L929 necroptosis: 1; Hck-Nef confirm: inactive

What do the screens show for `Cn1nc(Oc2ncc(C(F)(F)F)cc2Cl)cc1C(F)(F)F`?
Autophagy HCS: inactive; TNF death inh: 0; Dynein cargo inh: -0.26; Hck Nef HTS: 54*; Mdm2 ligase inh: -3; L929 necroptosis: 3; Hck-Nef confirm: inactive

What do the screens show for `COc1cc(NC(=O)c2cccs2)c(OC)cc1NC(=O)CCC(=O)Nc1ccc2ncccc2c1`?
Autophagy HCS: inactive; TNF death inh: 1; Dynein cargo inh: -0.25; Hck Nef HTS: 65*; Mdm2 ligase inh: -3; L929 necroptosis: -1; Hck-Nef confirm: inactive

How did CC1=CC(C)C2(COC(=O)Nc3ccccc3)COC(C)C1C2C (configuration not stated) do in these assays?
Autophagy HCS: inactive; TNF death inh: 1; Dynein cargo inh: -0.77; Hck Nef HTS: 19; Mdm2 ligase inh: 1; L929 necroptosis: 68

Results for FC(F)(F)c1cnc(Oc2cccc3ccccc23)c(Cl)c1 ?
Autophagy HCS: inactive; TNF death inh: 1; Dynein cargo inh: -0.91; Hck Nef HTS: -2; Mdm2 ligase inh: 10; L929 necroptosis: 2

What do the screens show for `CC(=O)c1sc2nc(-c3cccs3)ccc2c1N`?
Autophagy HCS: inactive; TNF death inh: -7; Dynein cargo inh: -0.69; Hck Nef HTS: 1; Mdm2 ligase inh: -4; L929 necroptosis: 12

What do the screens show for `Brc1ccc(Nc2ncnc3[nH]ncc23)cc1`?
TNF death inh: 1; Dynein cargo inh: 0.13; Hck Nef HTS: 51*; Mdm2 ligase inh: -19; L929 necroptosis: 0; Hck-Nef confirm: inactive

What do the screens show for `CC(C)NC(=O)CCCC(=O)NC(C)C`?
Autophagy HCS: inactive; TNF death inh: 1; Dynein cargo inh: -0.43; Hck Nef HTS: 3; Mdm2 ligase inh: -11; L929 necroptosis: 0

What do the screens show for `CCOC(=O)c1cnc2ccc(OCC)cc2c1N1CCN(c2ccccc2OC)CC1`?
Autophagy HCS: inactive; TNF death inh: -6; Dynein cargo inh: -1.3; Hck Nef HTS: 77*; Mdm2 ligase inh: -15; L929 necroptosis: -1; Hck-Nef confirm: active

Results for COc1cc([N+](=O)[O-])cc(/C=N/NC(=O)C(C)Nc2ccccc2C)c1O (configuration not stated) ?
Autophagy HCS: inactive; TNF death inh: 1; Dynein cargo inh: -0.23; Hck Nef HTS: 101*; Mdm2 ligase inh: -7; L929 necroptosis: 1; Hck-Nef confirm: active

Results for CCOC(=O)C1(C(F)(F)F)N=C(c2cccnc2)OC(N2CCCCC2)=N1 (configuration not stated) ?
Autophagy HCS: inactive; TNF death inh: 1; Dynein cargo inh: -0.33; Hck Nef HTS: -1; Mdm2 ligase inh: -3

What do the screens show for `CCOc1cc(N2CCOCC2)c(OCC)cc1NC(=O)c1ccc(OCc2c(C)noc2C)c(OC)c1`?
Autophagy HCS: inactive; TNF death inh: 2; Dynein cargo inh: -0.98; Hck Nef HTS: 2; L929 necroptosis: 0

What do the screens show for `Cc1c(Cc2ccccc2)sc(NC(=O)/C=C/c2cccc3ccccc23)c1C(N)=O`?
Autophagy HCS: active; TNF death inh: 0; Dynein cargo inh: -1.1; Hck Nef HTS: 3; Mdm2 ligase inh: -14; L929 necroptosis: 1

How did O=C(N/N=C/c1ccc(-c2ccccc2Cl)o1)c1ccccc1 do in these assays?
Autophagy HCS: inactive; TNF death inh: -4; Dynein cargo inh: -0.59; Hck Nef HTS: -34; Mdm2 ligase inh: -12; L929 necroptosis: 15
